Assay results as given in ChEMBL document CHEMBL1938383, “Novel 5- and 6-subtituted benzothiazoles with improved physicochemical properties: potent S1P₁ agonists with in vivo lymphocyte-depleting activity” (Bioorg Med Chem Lett, 2012).

Key:
[1] = target: T1, Sphingosine 1-phosphate receptor 1 (Homo sapiens, UniProt P21453); test: Agonist activity at human S1P1 receptor expressed in U20S cells coexpressing eGFP assessed as receptor internalization after 1 hr by microscopy analysis; type: functional, cell-based, U2OS
T1 sequence (P21453 whole entry): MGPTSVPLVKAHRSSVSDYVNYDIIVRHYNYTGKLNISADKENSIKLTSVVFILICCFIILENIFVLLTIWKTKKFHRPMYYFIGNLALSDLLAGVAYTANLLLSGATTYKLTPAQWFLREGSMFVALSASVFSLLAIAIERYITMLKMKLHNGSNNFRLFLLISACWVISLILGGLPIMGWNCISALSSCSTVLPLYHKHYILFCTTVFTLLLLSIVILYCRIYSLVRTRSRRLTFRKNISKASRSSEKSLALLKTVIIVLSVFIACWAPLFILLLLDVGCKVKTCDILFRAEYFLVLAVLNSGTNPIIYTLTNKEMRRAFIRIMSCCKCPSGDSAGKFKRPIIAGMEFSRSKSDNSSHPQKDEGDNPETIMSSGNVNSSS
Outline: (§1)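 hS1P1–eGFP U2OS cells held in serum-free medium 2 h, then exposed to compound 1 h at 37 °C. Cells fixed in 4% formaldehyde, nuclei stained with Hoechst, imaged by automated microscopy. Potency and efficacy from GFP-containing endosomes per cell plotted against concentration. Efficacy expressed relative to 0.200 µM S1P.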

[2] = target: T2, Sphingosine 1-phosphate receptor 3 (Homo sapiens, UniProt Q99500); test: Agonist activity at human S1P3 receptor expressed in CHO cells coexpressing Gq/i5 protein by calcium flux assay; type: functional, cell-based
T2 sequence (Q99500 whole entry): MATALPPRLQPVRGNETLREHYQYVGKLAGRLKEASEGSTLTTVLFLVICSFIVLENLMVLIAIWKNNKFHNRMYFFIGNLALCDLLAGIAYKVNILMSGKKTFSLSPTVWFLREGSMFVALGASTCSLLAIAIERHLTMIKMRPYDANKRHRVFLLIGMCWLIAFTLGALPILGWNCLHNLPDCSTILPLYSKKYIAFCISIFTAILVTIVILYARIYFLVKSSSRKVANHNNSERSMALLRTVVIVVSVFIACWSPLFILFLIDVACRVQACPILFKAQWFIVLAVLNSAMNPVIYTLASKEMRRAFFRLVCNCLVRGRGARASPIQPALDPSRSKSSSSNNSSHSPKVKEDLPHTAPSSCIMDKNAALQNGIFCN
Outline: (§2)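 Ca²⁺ flux read-out in CHO cells stably co-expressing human S1P3 and chimeric Gq/i5 G-protein.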

Rattus norvegicus [3] = test: Immunosuppressive activity in Lewis rat assessed as reduction of circulating lymphocytes at 1 mg/kg, po after 24 hrs; type: functional; design: scale not given: the % may be the effect or the level left
[4] = target: T1, Sphingosine 1-phosphate receptor 1; test: Agonist activity at human S1P1 receptor expressed in U20S cells coexpressing eGFP assessed as receptor internalization after 1 hr by microscopy analysis relative to S1P1; type: functional, cell-based; settings: U2OS; outline: as §1
Homo sapiens = species: Homo sapiens; test: Selectivity ratio of EC50 for human S1P3 receptor to EC50 for human S1P1 receptor
[5] = target: T2, Sphingosine 1-phosphate receptor 3; test: Agonist activity at human S1P3 receptor expressed in CHO cells coexpressing Gq/i5 protein by calcium flux assay relative to control; type: functional, cell-based; outline: as §2
[6] = Ratio of plasma concentration in Lewis rat at 10 mg/kg, po after 4 hrs to EC50 for human S1P1 receptor expressed in U20S cells; type: ADME, organism-based; design: dose 10 mg/kg, route oral; settings: in vivo
[7] = Plasma concentration in Lewis rat at 10 mg/kg, po after 4 hrs; type: ADME, organism-based; design: dose 10 mg/kg, route oral
Outline: (§3)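 Female Lewis rats (250 g, 6–8 wk), acclimatized ≥1 week, N = 5/group. Given vehicle (20% captisol in water) or 10 mg/kg compound in 20% captisol/water by oral gavage (10 mL/kg). Killed by CO₂ 4 h post-dose, blood taken by cardiac puncture. Total blood lymphocytes counted and total plasma concentration measured. Significance vs vehicle by ANOVA/Dunnett's test.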

Rattus norvegicus [8] = test: Immunosuppressive activity in Lewis rat assessed as reduction of circulating lymphocytes at 10 mg/kg, po after 4 hrs; type: functional; design: scale not given: the % may be the effect or the level left; outline: as §3

EC50 [1]	EC50 [2]	Efficacy [4]	Efficacy [5]	Compound	further results
240 nM	> 25000 nM	90%		O=C(O)C1CN(Cc2ccc(-c3nc4ccc(C5(c6ccccn6)CC5)cc4s3)c(F)c2)C1	Ratio EC50 (Homo sapiens): > 105
2720 nM	> 25000 nM	108%		O=C(O)C1CN(Cc2ccc(-c3nc4ccc(C(=O)N5CCCCCC5)cc4s3)c(F)c2)C1	
2710 nM	7420 nM	110%	21%	O=C(O)C1CN(Cc2ccc(-c3nc4ccc(C(=O)N5CCSC5)cc4s3)c(F)c2)C1	
430 nM	2680 nM	80%	72%	CC1(C)SCCN1C(=O)c1ccc2nc(-c3ccc(CN4CC(C(=O)O)C4)cc3F)sc2c1	
49 nM	900 nM	96%	87%	CC(C)C1SCCN1C(=O)c1ccc2nc(-c3ccc(CN4CC(C(=O)O)C4)cc3F)sc2c1 (racemic)	
		95%	82%	CCC(c1ccc2nc(-c3ccc(CN4CC(C(=O)O)C4)cc3F)sc2c1)c1ccccn1 (single isomer, unassigned) [listing 2 of 2 here]	
520 nM	9750 nM			CCC(c1ccc2nc(-c3ccc(CN4CC(C(=O)O)C4)cc3F)sc2c1)c1ccccn1 (single isomer, unassigned; (+)) [listing 1 of 2 here]	
150 nM	6240 nM			CCC1SCCN1C(=O)c1ccc2nc(-c3ccc(CN4CC(C(=O)O)C4)cc3F)sc2c1 (stereo in doubt; (-)-11f) [listing 1 of 2 here]	concentration at 4 h ([7]; Lewis, plasma): 130 nM; Activity (Rattus norvegicus [8]): 24%

Second part, the compound before the results:

Compound	EC50 [1]	EC50 [2]	Efficacy [4]	Efficacy [5]	further results
O=C(O)C1CN(Cc2ccc(-c3nc4cc(Cc5ccccc5)ccc4s3)c(F)c2)C1	41 nM	1210 nM			Activity (Rattus norvegicus [3]): 58%
O=C(O)C1CN(Cc2ccc(-c3nc4ccc(C5(c6ccccc6)CC5)nc4s3)c(F)c2)C1	2 nM	888 nM			
O=C(O)C1CN(Cc2ccc(-c3nc4cc(Cc5ccccn5)ccc4s3)c(F)c2)C1	680 nM	> 25000 nM	94%		Ratio EC50 (Homo sapiens): > 37
O=C(O)C1CN(Cc2ccc(-c3nc4ccc(Cc5ccccn5)cc4s3)c(F)c2)C1	1960 nM	> 25000 nM	71%		
O=C(c1ccc2nc(-c3ccc(CN4CC(C(=O)O)C4)cc3F)sc2c1)c1ccccn1	1300 nM	> 25000 nM	50%		
O=C(O)C1CN(Cc2ccc(-c3nc4ccc(C(=O)N5CCCCC5)cc4s3)c(F)c2)C1	1170 nM	> 25000 nM	95%		
O=C(O)C1CN(Cc2ccc(-c3nc4ccc(C(=O)N5CCCC5)cc4s3)c(F)c2)C1	> 20000 nM	> 25000 nM			
CC(c1ccc2sc(-c3ccc(CN4CC(C(=O)O)C4)cc3F)nc2c1)c1ccccn1 (racemic)	2370 nM	> 25000 nM	62%		
CC(c1ccc2nc(-c3ccc(CN4CC(C(=O)O)C4)cc3F)sc2c1)c1ccccn1 (racemic)	570 nM	> 25000 nM	79%		
CC1SCCN1C(=O)c1ccc2nc(-c3ccc(CN4CC(C(=O)O)C4)cc3F)sc2c1 (racemic)	42 nM	2040 nM	90%	71%	
CCC(c1ccc2nc(-c3ccc(CN4CC(C(=O)O)C4)cc3F)sc2c1)c1ccccn1 (single isomer, unassigned) [listing 1 of 2 here]	100 nM	2060 nM			
CCC1SCCN1C(=O)c1ccc2nc(-c3ccc(CN4CC(C(=O)O)C4)cc3F)sc2c1 (single isomer, unassigned; (+)) [listing 1 of 2 here]	17 nM	390 nM			Ratio [6]: 10; concentration ([7]; in vivo, 4 h): 190 nM; Activity (Rattus norvegicus [8]): 55%
CCC(c1ccc2nc(-c3ccc(CN4CC(C(=O)O)C4)cc3F)sc2c1)c1ccccn1 (single isomer, unassigned; (+)) [listing 2 of 2 here]			93%	30%	
CCC1SCCN1C(=O)c1ccc2nc(-c3ccc(CN4CC(C(=O)O)C4)cc3F)sc2c1 (single isomer, unassigned; (+)) [listing 2 of 2 here]			107%	82%	Ratio EC50 (Homo sapiens): 23
CCC1SCCN1C(=O)c1ccc2nc(-c3ccc(CN4CC(C(=O)O)C4)cc3F)sc2c1 (stereo in doubt; (-)-11f) [listing 2 of 2 here]			106%	36%	
